Published values of several laboratories.
Target: Mitogen-activated protein kinase kinase kinase 9 (MAP3K9, Homo sapiens, UniProt P80192)

For CO[C@@H]1[C@H](N(C)C(=O)c2ccccc2)C[C@H]2O[C@]1(C)n1c3ccccc3c3c4c(c5c6ccccc6n2c5c31)C(=O)NC4, the inhibition was 90% (enzyme activity, inhibitor; 1 µM).
The remaining binding of Cc1ccc(NC(=O)c2ccnc(C(F)(F)F)c2)cc1-c1cc(OCCO)nc(N2CCOCC2)c1 is reported as 100% (binding; 1 µM).
CCCCC(=O)Nc1ccc(-c2ccc3ncn(CCC)c(=O)c3c2)cn1 has a remaining binding of 83% (binding, competition with immobilised ligand; 0.5 µM).
C#Cc1cc(-c2cc(Nc3nc(N[C@@H](C)c4ccc(F)cn4)ncc3Cl)n[nH]2)ccc1C=O has an inhibition of 59.8% (enzyme activity, inhibitor; 0.2 µM).
C=CC(=O)N1CCC[C@@H](n2nc(-c3ccc(Oc4ccccc4)cc3)c3c(N)ncnc32)C1 gave an inhibition of 4% (enzyme activity, inhibitor; 1 µM).
With C#Cc1cnc(Nc2ccnc(CO)c2)nc1Nc1ccccc1S(C)(=O)=NC#N (stereo not drawn) the remaining signal was 26% (cell-free assay; 1 µM).
N#Cc1ccc(NC(=O)Nc2ccccc2)cc1 gave a remaining binding of 100% (cell-free assay, competition with immobilised ligand; 25 µM).
For CN1CCN(C(=O)c2ccc(NC(=O)Nc3ccc(N(C)c4ccnc(Nc5ccc(CS(C)(=O)=O)cc5)n4)cc3)cc2)CC1, the remaining binding was 86% (binding; 1 µM).
The remaining binding of COc1ccc2oc(-c3ccc4nc(N)oc4c3)c/c(=N\c3ccccc3NC(=O)CCN)c2c1 is reported as 83% (binding; 1 µM).
